Screening results deposited in PubChem by several laboratories.
HKDC1 inh – blocks human hexokinase HKDC1 activity | Q2TB90 | recombinant HKDC1, G6PDH/diaphorase resazurin coupled fluorescence | inhibition, % at 20 µM | 340,000 tested, 0.16% active;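 active means inhibition above about 35% when tested at 20 µM, limit read from the data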
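test system = in-house recombinant HK5 (HKDC1) enzyme | amount = HKDC1 at 5 µg/mL | control set = DMSO-enzyme wells negative, buffer-substituted wells positive | compound = one dose of 20 µM, 1% DMSO | schedule = reaction time 90 min, room temperature, protected from light | technique = resorufin fluorescence at 613 nm | reagent = glucose with 1 mM ATP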
A1 inh – inhibitors of the anti-apoptotic protein A1, read as caspase activation; MEF A1-2A-BIM cells, Caspase-Glo 3/7 luminescence, 3 h; percent of clofoctol response, vehicle zero; caspase activation, % (no concentration beside the values); 330,000 tested, 0.066% active;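 active means over half of replicate activation scores above 10%, or exactly half above 10 with the replicate mean above 10; inconclusive means replicate mean below 10 yet half the replicates above 10; inactive means over half of replicates below 10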
LANA-H2B inh – blocks KSHV LANA binding to histone H2A/H2B; cell-free LANA-H2A/H2B peptide, fluorescence polarization; AID 2629; 320,000 tested, 0.6% active; Q9QR71; inhibition, % (no concentration beside the values); in the data active means inhibition mostly above about 10%, no sharp cut-off; inactive means mostly below about 6.7%
HDAC3 inh – human HDAC3 inhibition; inhibition, % at 8.3 µM; 320,000 tested, 0.15% active; recombinant HDAC3, fluorogenic peptide/trypsin coupled, fluorescence; in the data active means inhibition above about 26%, passing the limit was not always enough; inconclusive means no clear call, values can overlap the other calls
ATG4B inhibitor – inhibitors of human ATG4B cysteine protease; Q9Y4P1; ATG4B cleavage of LC3-PLA2, NBD-HPC fluorescence, 1 h; inhibition, % at 8.33 µM; 340,000 tested, 0.51% active; in the data active means inhibition above about 40%
Target sequence (Q9Y4P1 whole entry, looked up): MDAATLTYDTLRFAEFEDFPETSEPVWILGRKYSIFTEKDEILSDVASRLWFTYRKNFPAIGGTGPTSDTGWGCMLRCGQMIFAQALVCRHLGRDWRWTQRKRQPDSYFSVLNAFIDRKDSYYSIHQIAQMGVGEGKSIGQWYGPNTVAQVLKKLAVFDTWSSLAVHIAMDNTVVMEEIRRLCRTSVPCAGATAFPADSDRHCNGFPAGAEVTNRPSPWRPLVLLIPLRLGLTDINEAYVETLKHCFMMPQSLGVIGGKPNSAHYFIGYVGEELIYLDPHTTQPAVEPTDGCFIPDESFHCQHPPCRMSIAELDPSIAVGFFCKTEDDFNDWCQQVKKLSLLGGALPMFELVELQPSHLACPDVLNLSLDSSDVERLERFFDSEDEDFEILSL
AI-2 QS mod – Vibrio harveyi AI-2 quorum sensing modulation | Vibrio harveyi JMH597 AI-2 luminescence/OD600 ratio, 9 h; active compounds read low; strain lacks LuxN and CqsS sensors; 0 = neutral-control median | activity change, % at 7.5 µM | 300,000 tested, 0.4% active | AID 2094; in the data active means activity change below about -75%, passing the limit was not always enough; inconclusive means no clear call, values can overlap the other calls;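 further: luminescence divided by OD600 gain over 9 h not by final OD600 alone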
Numbers stand for hits; 0 = inactive; ? = inconclusive; - = no result given; + = active, no number. Shown are actives, neighbours in structure and some others; about 1.8% of the full set was active somewhere.

SMILES	HKDC1 inh	A1 inh	LANA-H2B inh	HDAC3 inh	ATG4B inhibitor	AI-2 QS mod
CSc1nc2cc(C)nn2c(-c2ccccc2)c1C#N	0	0	0	0	0	0
O=c1ccc2[n+]([O-])c3ccc(O)cc3oc-2c1	0	-	-	-	0	-417.8
O=C(Cc1ccc(S(=O)(=O)N2CCOCC2)s1)N1CCN(S(=O)(=O)c2ccccc2[N+](=O)[O-])CC1	0	-	-	-	0	-
Cc1cccc(-c2nnc(SCC(=O)NC3CC3)n2C)c1	0	0	12.3	0	0	0
O=c1c([N+](=O)[O-])c[nH]c2ccccc12	0	0	15	0	0	0
Cc1ccccc1C(=O)NNc1ncnc2c1cnn2C	0	0	26.3	0	0	0
O=C(CCCN1C(=O)/C(=C\c2cccc(Br)c2)SC1=S)Nc1cccnc1	0	0	19	0	0	0
Cc1ccc(C(=O)N2C(=O)c3cccc(N)c3C2=O)o1	0	0	20	0	0	0
Cc1cccc(-c2noc(Cc3ccc(Cl)cc3)n2)c1	0	0	0	0	0	0
Cc1ccc(NC(=O)CN(C)C(=O)Cc2coc3cc(C)c(C)cc23)cc1	0	-	-	-	0	-
Cc1cc(NC(=O)COC(=O)C2=NN(c3ccccc3)C(=O)CC2)c([N+](=O)[O-])cc1C	0	?	0	0	0	-
CCOC(=O)c1c(NC(=O)CN2CCN(S(=O)(=O)c3cc(Cl)ccc3Cl)CC2)sc(C(=O)N(C)C)c1C	0	-	-	-	0	-
O=C(NCCc1c[nH]c2ccccc12)OCCCCOC(=O)NCCc1c[nH]c2ccccc12	0	0	0	0	0	0
O=C(CS(=O)c1ccc(F)cc1)Nc1ccccc1Cl (stereo not given)	0	0	13	0	0	0
O=C(O)c1ccc(N/N=C/c2ccc(-c3cc(Cl)ccc3Cl)o2)cc1	0	0	0	0	0	-80
CCOC(=O)CSc1nc2cc(OCC)ccc2cc1C#N	0	0	0	0	0	0
Cc1noc(C)c1C(=O)N1CCCC(Nc2ccc(C(C)C)cc2)C1 (stereo not given)	0	0	21	0	0	0
Cc1cc(NC(=O)C2CCN(S(=O)(=O)Cc3ccccc3)CC2)ccc1-n1cnnn1	0	0	43	0	0	0
COc1ccc(C(=O)CCN2CCCCCC2)cc1	0	0	12	0	0	0
COC(=O)c1ccc(COC(=O)C(NC(=O)Cc2ccccc2)C(C)C)cc1 (stereo not given)	0	-	-	-	0	-
CCN(CC)CCNC(=O)c1ccc(NC(=O)C2CC(=O)N(c3ccc4c(c3)OCCO4)C2)cc1 (stereo not given)	0	0	61	0	0	0
CC(C)(C)C(=O)O/N=C(\N)c1ccc([N+](=O)[O-])s1	0	0	0	0	0	-84.2
CC(C)(C)C(=O)Nc1ccc(S(=O)(=O)Nc2ccccn2)cc1	0	0	0	0	0	0
COc1ccc(CCNC(=O)CCOc2ccc(C)cc2)cc1OC	0	6.1	0	0	0	0
Nc1cc(OC(=O)c2cccs2)nn1S(=O)(=O)c1ccc(F)cc1	0	0	0	70	0	0
SMILES	HKDC1 inh	A1 inh	LANA-H2B inh	HDAC3 inh	ATG4B inhibitor	AI-2 QS mod
COc1ccc(-c2cc(C(F)(F)F)nc(SCCC(=O)NCc3ccccc3)n2)cc1	0	0	32.1	?	0	0
COc1cc(NC(=O)COc2cccc3c2OC(C)(C)C3)cc(OC)c1OC	0	0	34	0	0	-
O=C(N/C=C/n1cnc2cc(C(F)(F)F)ccc21)c1ccccc1	0	0	0	0	0	0
Cc1cc(C)cc(OCC(=O)OCC(=O)c2ccc3c(c2)NC(=O)CO3)c1	0	0	0	0	0	0
Cc1csc(-c2coc3cc(O)cc(C)c3c2=O)n1	0	0	8.1	0	0	0
COc1ccc2cc(CCNC(=O)c3ccc4c(c3)OCO4)c(=O)[nH]c2c1	0	0	0	0	0	0
CCC1(OC(=O)CN(C)C)C(=O)OCc2c1cc1n(c2=O)Cc2cc3c(N)cccc3nc2-1 (stereo not given)	0	-	-	-	0	-
Cc1sc2ncnc(OCC(=O)N3CCN(S(=O)(=O)c4ccc(Cl)cc4)CC3)c2c1C	0	0	0	0	0	0
Cn1c(CN2CCOCC2)nnc1SCC(=O)Nc1cc(Cl)ccc1Cl	0	0	0	0	0	0
COc1ccc2ccccc2c1/C=N/NC(=O)c1sc(N)c(C#N)c1C	0	0	+	0	0	0
CCCCCn1c(=O)c(C(=O)c2ccccc2)nc2ccccc21	0	0	0	0	0	0
Cc1cc(NC(=O)C(C)Sc2nc(-c3cccs3)nc3ccccc23)no1 (stereo not given)	0	-	-	-	0	-
C=CCC[C@@H](Cc1ccc(F)cc1)C(=O)OC[C@@H]1CCCN1C(=O)[C@@H](CC=C)CC(=O)N[C@@H](CO)Cc1ccccc1	0	0	0	35	0	-
O=C(O)c1ccc(NC2(C(=O)O)CCCC2)cc1	0	-	-	-	0	-
O=C(CCC(=O)c1ccc(F)cc1)Nc1cc(Cl)cc(Cl)c1	0	0	0	0	0	-79
C[C@H](CO)N1C[C@H](C)[C@@H](CN(C)C(=O)NC2CCCCC2)Oc2ccc(NC(=O)Cc3ccccc3)cc2C1=O	0	0	0	0	0	-
O=S(=O)(NC1CC1)c1ccc(S(=O)(=O)N2CCC3(CC2)OCCO3)cc1	0	0	18.9	0	0	0
CCc1c(C)sc(NC(=O)c2noc(C)c2[N+](=O)[O-])c1C#N	0	0	0	0	0	0
Cn1c(N)c(C(=O)COC(=O)/C=C/c2ccc(Cl)c(Cl)c2)c(=O)n(C)c1=O	0	0	0	0	0	-
COC/C=C/C1=CC2=CC(=O)C(C)(O)C(=O)C2=CO1 (stereo not given)	-	0	0	0	-	0
Cc1ccc(C(=O)NCC(=O)N2CCN(c3ncccn3)CC2)s1	0	0	18	0	0	0
c1cc(N2CCCCC2)nc(N2CCCCC2)n1	0	-	-	-	0	-
O=C1CCCN2N=C(SCC(=O)Nc3cccc(Cl)c3)SC2=N1	0	0	26	0	0	0
O=C(N/N=C/c1ccc(Cl)cc1Cl)c1ccncc1	0	0	0	0	0	0
Cc1ccc(N(C)C(=O)C2CCCN2S(=O)(=O)c2ccc3c(c2)n(C)c(=O)c(=O)n3C)cc1 (stereo not given)	0	0	0	0	0	0
CCCCn1c(N)c(N(C(=O)CSc2nnnn2-c2ccc(C)cc2)C2CCCC2)c(=O)[nH]c1=O	0	-	-	-	0	-
O=C(CSc1nnc(-c2ccncc2)n1-c1ccccc1Cl)Nc1ccc(C(=O)O)cc1	0	0	48	0	0	0
CCC/C=C(\CCC)C(NS(=O)(=O)c1ccc(C(F)(F)F)cc1)c1ccccc1 (stereo not given)	-	0	0	27	-	0
COc1ccc(N2CCN(C(=O)C3CCCN(S(=O)(=O)c4ccc(C)cc4)C3)CC2)cc1 (stereo not given)	0	0	25.7	0	0	0
